Results published in ChEMBL document CHEMBL4038302, “Fibroblast Activation Protein α Activated Tripeptide Bufadienolide Antitumor Prodrug with Reduced Cardiotoxicity” (J Med Chem, 2017).
Calls of active or inactive are those of the source. The rule behind the calls is not given here.

Legend:
Prolyl endopeptidase FAP [1] = target: T1, Prolyl endopeptidase FAP (Homo sapiens, UniProt Q12884); assay: (§1) Prodrug activation assessed as recombinant human FAP-alpha mediated (S)-((3S,5R,8R,9S,10S,11S,13R,14S,17R)-11,14-dihydroxy-10,13-dimethyl-12-oxo-17-(2-oxo-2H-pyran-5-yl)hexadecahydro-1H-cyclopenta[a]phenanthren-3-yl) 2-amino-3-methylbutanoate formation […] after 90 mins by UPLC-MS/MS analysis; details: 1.5 h
T1 sequence (Q12884 whole entry): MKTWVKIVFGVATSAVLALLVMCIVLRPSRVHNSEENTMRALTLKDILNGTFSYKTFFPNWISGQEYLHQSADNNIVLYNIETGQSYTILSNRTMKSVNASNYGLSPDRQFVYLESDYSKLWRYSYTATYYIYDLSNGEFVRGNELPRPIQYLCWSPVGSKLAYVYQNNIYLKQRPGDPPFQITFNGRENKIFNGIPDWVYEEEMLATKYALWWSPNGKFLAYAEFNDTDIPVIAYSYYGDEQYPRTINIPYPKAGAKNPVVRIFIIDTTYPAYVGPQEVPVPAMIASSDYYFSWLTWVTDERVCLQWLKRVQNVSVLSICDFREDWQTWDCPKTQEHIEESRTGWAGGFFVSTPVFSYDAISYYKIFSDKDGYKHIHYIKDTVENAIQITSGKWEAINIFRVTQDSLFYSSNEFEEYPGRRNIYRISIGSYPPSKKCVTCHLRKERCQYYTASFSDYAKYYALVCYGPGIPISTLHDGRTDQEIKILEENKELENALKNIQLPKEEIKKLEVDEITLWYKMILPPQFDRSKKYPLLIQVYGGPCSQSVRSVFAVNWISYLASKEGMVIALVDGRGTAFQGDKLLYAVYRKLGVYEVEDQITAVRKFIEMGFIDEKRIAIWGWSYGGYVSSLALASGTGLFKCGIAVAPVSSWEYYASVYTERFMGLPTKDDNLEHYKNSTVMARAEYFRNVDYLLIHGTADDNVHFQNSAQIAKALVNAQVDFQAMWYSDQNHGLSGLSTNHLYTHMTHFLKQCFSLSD
Method in brief: (§2)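 Prodrug at 0.625–40 μmol/L incubated with rhFAPα at 0.45 μg/mL and internal standard in 0.2 mL PBS, pH 7.4, at 37 °C for 90 min. Quenched with MeCN and spun at 18 000g for 15 min; product measured by UPLC-MS/MS. S50 and Vmax fitted with an allosteric sigmoidal model; CLint = Vmax/S50. Three independent experiments.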

[2] = Acute toxicity in iv dosed Kunming mouse measured less than 4 hrs post dose; assay type: organism-based; details: in vivo
Method in brief: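 Kunming mice (22.0−28.0 g), half male and half female, 10 groups of n = 10. Single iv dose on day 1 across five levels per compound (prodrug 29.98–50.00 μmol/kg; arenobufagin 4.50–8.00 μmol/kg). Watched continuously for 8 h for abnormal behaviour and deaths, then intermittently for 2 weeks, and sacrificed day 14. LD50 by Bliss method.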

MDA-MB-231 [3] = assay: Antiproliferative activity against FAP-alpha deficient human MDA-MB-231 cells incubated for 48 hrs by MTT assay; assay type: functional, cell-based; details: MDA-MB-231, 48 h
Method in brief: (§3)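 Cells grown in DMEM with 10% FBS and 1% penicillin-streptomycin at 37 °C, 5% CO2; 10% heat-inactivated FBS used during cytotoxicity testing to exclude serum FAP activity. Viability read by MTT; IC50 as mean ± SEM of at least three independent experiments. Transfected lines were made from MDA-MB-231 with human FAPα plasmid or empty pCMV6-Entry vector and checked by Western blot at 48 h.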

MDA-MB-231 [4] = assay: Antitumor activity against human MDA-MB-231 cells xenografted in BALB/C nude mouse at 4 umol/kg, iv administered starting on day 5 measured after day 22 by Ki67 staining-based assay relative to control; assay type: functional
Method in brief: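 Female BALB/C nude mice, MDA-MB-231 cells (1 × 10^7) injected subcutaneously in Matrigel–PBS 1:1. Daily iv dosing in 5% HS15 vehicle from day 5. Tumours fixed and paraffin-embedded, 5 μm sections, anti-Ki67 IHC, read blind by a pathologist. Proliferative index by image analysis, n = 6. Compared with 5% HS15 control by one-way ANOVA and Tukey's test.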

[5] = Cytotoxicity in BMSC (unknown origin) assessed as cell viability at 1000 nmol/L after 72 hrs by MTT assay; assay type: cell-based; details: unidentified, 1 µM
MCF7 = assay: Antiproliferative activity against FAP-alpha deficient human MCF7 cells incubated for 48 hrs by MTT assay; assay type: functional, cell-based; details: MCF7, 48 h; method in brief: as §3
MDA-MB-231 [6] = assay: Antitumor activity against human MDA-MB-231 cells xenografted in BALB/C nude mouse assessed as tumor regression at 4 umol/kg, iv administered starting on day 5 measured after day 22 by Ki67 staining-based assay; assay type: functional, organism-based
Mus musculus [7] = assay: Cardiotoxicity in BALB/C nude mouse xenografted with human MDA-MB-231 cells assessed as increase in LDH level at 4 umol/kg, iv administered starting on day 5 measured after day 22; assay type: toxicity, organism-based; details: in vivo
Method in brief: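 Xenograft-bearing mice dosed iv daily in 5% HS15. Blood taken by cardiac puncture before sacrifice and spun at 3000 rpm for 20 min at 4 °C to give serum. D-LDH activity measured by colorimetric kit. n = 6, one-way ANOVA with Tukey's test against HS15 control.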

Mus musculus [8] = assay: Cardiotoxicity in BALB/C nude mouse xenografted with human MDA-MB-231 cells assessed as decrease in left ventricular internal diastole dimension at 4 umol/kg, iv administered starting on day 5 measured after day 22 by echocardiography; assay type: toxicity, organism-based; details: in vivo
Method in brief: (§4)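 MDA-MB-231 xenograft mice dosed iv daily in 5% HS15 from day 5, 22 days of treatment. Transthoracic echocardiography with a 21 MHz transducer under 1.5% isoflurane, supine position. M-mode images from parasternal short-axis view at papillary muscle level, used to derive LVIDd, LVIDs, IVSd and IVSs. n = 6, mean ± SEM, one-way ANOVA with Tukey's test.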

Mus musculus [9] = assay: Cardiotoxicity in BALB/C nude mouse xenografted with human MDA-MB-231 cells assessed as increase in interventricular septal systole dimension at 4 umol/kg, iv administered starting on day 5 measured after day 22 by echocardiography; assay type: toxicity, organism-based; details: in vivo; method in brief: as §4
Mus musculus [10] = assay: Acute toxicity in Kunming mouse assessed as mortality at 4 umol/kg, iv after 8 hrs post dose; assay type: organism-based; details: in vivo
Mus musculus [11] = assay: Cardiotoxicity in BALB/C nude mouse xenografted with human MDA-MB-231 cells assessed as cytoplasmic vacuolization at 4 umol/kg, iv administered starting on day 5 measured after day 22 by hematoxylin-eosin staining-based assay; assay type: toxicity, organism-based; details: in vivo
Method in brief: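 Xenograft mice (MDA-MB-231, female BALB/C nude) dosed iv daily in 5% HS15 from day 5. Heart fixed 24 h, paraffin-embedded, cut into 5 μm sections and stained with H&E. Vacuolization scored by a pathologist blind to treatment.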

Mus musculus [12] = assay: Cardiotoxicity in BALB/C nude mouse xenografted with human MDA-MB-231 cells assessed as increase in interventricular septal diastole dimension at 4 umol/kg, iv administered starting on day 5 measured after day 22 by echocardiography; assay type: toxicity, organism-based; details: in vivo; method in brief: as §4
MDA-MB-435 = assay: Antiproliferative activity against wild type human MDA-MB-435 cells expressing FAP-alpha incubated for 48 hrs by MTT assay; assay type: functional, cell-based; details: MDA-MB-435, 48 h; method in brief: as §3
Mus musculus [13] = assay: Cardiotoxicity in BALB/C nude mouse xenografted with human MDA-MB-231 cells assessed as decrease in left ventricular internal systole dimension at 4 umol/kg, iv administered starting on day 5 measured after day 22 by echocardiography; assay type: toxicity, organism-based; details: in vivo; method in brief: as §4
MDA-MB-231 [14] = assay: Antiproliferative activity against human MDA-MB-231 cells assessed as decrease in cell viability at 62.5 to 500 nmol/L after 72 hrs by MTT assay; assay type: functional, cell-based
Prolyl endopeptidase FAP [15] = target: T1, Prolyl endopeptidase FAP; assay: (§5) Prodrug activation assessed as Vmax for recombinant human FAP-alpha mediated (S)-((3S,5R,8R,9S,10S,11S,13R,14S,17R)-11,14-dihydroxy-10,13-dimethyl-12-oxo-17-(2-oxo-2H-pyran-5-yl)hexadecahydro-1H-cyclopenta[a]phenanthren-3-yl) 2-amino-4-methylpentanoate formation after 90 mins by UPLC-MS/MS analysis; details: 1.5 h; method in brief: as §2
Prolyl endopeptidase FAP [16] = target: T1, Prolyl endopeptidase FAP; assay: as §1, with “2-amino-4-methylpentanoate” for “2-amino-3-methylbutanoate”; details: 1.5 h; method in brief: as §2
Prolyl endopeptidase FAP [17] = target: T1, Prolyl endopeptidase FAP; assay: as §5, with “as” for “as Vmax for”, “formation by measuring concentration of test compound gives half-maximal activity” for “formation”; details: 1.5 h; method in brief: as §2
Prolyl endopeptidase FAP [18] = target: T1, Prolyl endopeptidase FAP; assay: Prodrug activation assessed as recombinant human FAP-alpha mediated (3S,5R,8R,9S,10S,11S,13R,14S,17R)-11,14-dihydroxy-10,13-dimethyl-12-oxo-17-(2-oxo-2H-pyran-5-yl)hexadecahydro-1H-cyclopenta[a]phenanthren-3-yl 4-aminobenzoate formation at 40 umol/L after 6 hrs by UPLC-MS/MS analysis; details: 40 µM
Method in brief: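 Prodrug at 40 μmol/L incubated with rhFAPα at 0.45 μg/mL in 0.2 mL buffer at 37 °C for 6 h, with bufalin at 2 μmol/L as internal standard. Stopped with acetonitrile and spun at 18 000g for 15 min. Released active form measured by UPLC-MS/MS via peak-area ratio against a standard curve of 0.625–40 μmol/L.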

CC(C)[C@H](NC(=O)[C@@H]1CCCN1C(=O)CNC(=O)OCc1ccccc1)C(=O)O[C@H]1CC[C@@]2(C)[C@H](CC[C@@H]3[C@@H]2[C@H](O)C(=O)[C@]2(C)[C@@H](c4ccc(=O)oc4)CC[C@]32O)C1
CL (Prolyl endopeptidase FAP [1]): 1270 µL/min/mg

C[C@]12CC[C@H](O)C[C@H]1CC[C@@H]1[C@@H]2[C@H](O)C(=O)[C@]2(C)[C@@H](c3ccc(=O)oc3)CC[C@]12O
LD50 at 4 h [2]: 6.82 µmol/kg
IC50 (MDA-MB-231 [3]): 15.7 nM
Activity (MDA-MB-231 [4]): 45 - 50%
Activity [5]: Non-Toxic
IC50 (MCF7): 8.88 nM
Activity (MDA-MB-231 [6]): Active
Activity (Mus musculus [7]): Toxic
Activity (Mus musculus [8]): Toxic
Activity (Mus musculus [9]): Toxic
Activity (Mus musculus [10]): Non-Toxic
Activity (Mus musculus [11]): Toxic
Activity (Mus musculus [12]): Toxic
IC50 (MDA-MB-435): 22.4 nM
Activity (Mus musculus [13]): Toxic
Activity (MDA-MB-231 [14]): Active

CC(C)C[C@H](NC(=O)[C@@H]1CCCN1C(=O)CNC(=O)OCc1ccccc1)C(=O)O[C@H]1CC[C@@]2(C)[C@H](CC[C@@H]3[C@@H]2[C@H](O)C(=O)[C@]2(C)[C@@H](c4ccc(=O)oc4)CC[C@]32O)C1
Vmax (Prolyl endopeptidase FAP [15]): 0.042 µmol/min/mg
CL (Prolyl endopeptidase FAP [16]): 3520 µL/min/mg
S50 (Prolyl endopeptidase FAP [17]): 11.92 µmol/L

C[C@]12CC[C@H](OC(=O)c3ccc(NC(=O)[C@@H]4CCCN4C(=O)CNC(=O)OCc4ccccc4)cc3)C[C@H]1CC[C@@H]1[C@@H]2[C@H](O)C(=O)[C@]2(C)[C@@H](c3ccc(=O)oc3)CC[C@]12O
Drug metabolism (Prolyl endopeptidase FAP [18]): Metabolite_Notdetected
